Bioassay records from PubChem BioAssay.
This is a sample that favours compounds with a hit; in the whole collection about 1.9% have one here.
HDAC3 inh – inhibitors of human histone deacetylase 3; O15379; recombinant HDAC3, fluorogenic peptide/trypsin coupled, fluorescence; inhibition, % at 8.3 µM; 0.15% of 320,000 active; in the data active means inhibition above about 26%, passing the limit was not always enough; inconclusive means no clear call, values can overlap the other calls
Target sequence (O15379 whole entry, looked up): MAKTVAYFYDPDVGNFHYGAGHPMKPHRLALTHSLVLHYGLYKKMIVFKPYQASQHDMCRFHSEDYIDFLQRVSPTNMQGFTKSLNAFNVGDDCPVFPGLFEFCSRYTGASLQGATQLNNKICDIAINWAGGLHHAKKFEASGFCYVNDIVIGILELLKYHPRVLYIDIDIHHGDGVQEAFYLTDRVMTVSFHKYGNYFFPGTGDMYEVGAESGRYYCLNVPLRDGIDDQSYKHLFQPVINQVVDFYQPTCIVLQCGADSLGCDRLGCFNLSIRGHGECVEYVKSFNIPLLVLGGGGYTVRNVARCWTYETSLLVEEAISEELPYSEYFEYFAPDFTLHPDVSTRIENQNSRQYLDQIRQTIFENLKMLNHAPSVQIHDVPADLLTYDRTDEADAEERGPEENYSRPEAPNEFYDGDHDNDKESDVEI
Runt-SMMHC FRET – inhibitors of human RUNX1 Runt domain binding to CBFb-SMMHC. inhibition, % at 20 µM. Cerulean-Runt/Venus-CBFb-SMMHC FRET ratio 530/480, 1 h. Q01196+Q13951. AID 1434. 0.74% of 220,000 active;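 active means mean inhibition across duplicate retests at 20 µM reaching about 50%, limit read from the data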;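 further: inhibitors lower the FRET ratio by blocking Runt binding to CBFb-SMMHC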
CaV13 FRET inh – Primary screen for inhibitors of IQ motif and Ca2+-dependent inactivation inhibitor domain binding in CACNA1D, Förster resonance energy transfer in living cells, …. HEK cells, CFP/YFP FRET ICDI-IQ, plate reader, 10 min; percent FRET-ratio fall versus neutral wells. inhibition, % at 12.3 µM. 0.098% of 340,000 active. AID 743397;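 active means mean replicate inhibition of at least 30% and at least 1% of replicates passing that level; inconclusive means only one of the two criteria is met; inactive means neither criterion is met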
LANA-H2B inh – blocks KSHV LANA binding to histone H2A/H2B. cell-free LANA-H2A/H2B peptide, fluorescence polarization. inhibition, % (no concentration beside the values). 0.6% of 320,000 active. AID 2629; in the data active means inhibition mostly above about 10%, no sharp cut-off; inactive means mostly below about 6.7%
Runt-CBFb FRET – inhibitors of human RUNX1 Runt domain binding to CBFb; Q01196+Q13951; Cerulean-Runt/Venus-CBFb FRET ratio 530/480, 1 h; inhibition, % at 20 µM; 0.46% of 220,000 active;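 active means inhibition over about 50% at 20 µM in the single-dose screen, limit read from the data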
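System: Cerulean-labeled Runt domain protein | Quantity: 100 nM of each labeled protein | Schedule: 1 h compound exposure, room temperature | Detection: Fluorescence energy transfer, 422 nm excitation, 530/480 nm emission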
RanGTP-Impb inh – inhibitors of RanGTP-importin-beta interaction, primary screen, biochemical, FRET, CFP-Ran, YFP-importin-beta, homogeneous; cell-free CFP-Ran/YFP-importin-beta FRET ratio; 1.1% of 300,000 active; inhibition, % (concentration not given with the values);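 active means more than half of the replicate wells show a fall in the fluorescence ratio signal beyond about 16%, limit read from the data, passing the limit was not always enough; inconclusive means exactly half of the replicate wells pass the set limit; inactive means fewer than half of replicates pass the limit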
Each line names hits and unclear results; the compound was inactive in the other large screens; ! = not active in a repeat.

CC1CC1C(=O)OCC(=O)Nc1ccccc1Oc1ccccc1 (stereo not given)	LANA-H2B inh 35
O=C(c1ccc(NS(=O)(=O)c2cccs2)cc1)N1CCOCC1	none (no result: Runt-SMMHC FRET, Runt-CBFb FRET)
CCOC(=O)c1c(N)n(-c2ccc(N)cc2)c2nc3ccccc3nc12	none
COc1cccc(-c2cc(C(=O)N3N=C(C)CC3(O)C(F)F)c3ccccc3n2)c1 (stereo not given)	none (no result: Runt-CBFb FRET)
CCOC(=O)c1c(NC(=O)C(C)Sc2cccc[n+]2[O-])sc2c1CCN(Cc1ccccc1)C2 (stereo not given)	Runt-SMMHC FRET 81, Runt-CBFb FRET 112 (no result: RanGTP-Impb inh)
CN1/C(=C\C=C(/C#N)C(=O)Nc2ccccc2F)C(C)(C)c2ccccc21	Runt-SMMHC FRET 58.5, RanGTP-Impb inh 122.3
Cc1cc(=O)oc2cc(OCC(=O)NCCN3CCOCC3)ccc12	none (no result: Runt-SMMHC FRET, Runt-CBFb FRET)
CCOc1ccc(C(=O)CCN2CCCCC2)cc1	none (no result: CaV13 FRET inh)
O=C(CCSCCC(=O)NN=Cc1cccc(Cl)c1)NN=Cc1cccc(Cl)c1	none (no result: HDAC3 inh, Runt-SMMHC FRET, LANA-H2B inh, Runt-CBFb FRET, RanGTP-Impb inh)
COCCNC(=O)CCC1CCN(Cc2cccc(-c3ccc(C)o3)c2)CC1	none (no result: Runt-SMMHC FRET, Runt-CBFb FRET)
Cc1onc(-c2ccccc2)c1C(=O)/C=C/N(C)C	RanGTP-Impb inh 17
CC(C)(C)OC(=O)C[C@H]1C/C=C\C[C@H](CC(=O)N[C@H](CO)Cc2ccccc2)C(=O)N[C@H](Cc2ccccc2)COC1=O	LANA-H2B inh 83 (no result: Runt-SMMHC FRET, Runt-CBFb FRET, RanGTP-Impb inh)
COc1ccc(OC)c(NC(=O)c2cc(-c3cc(Cl)ccc3O)n[nH]2)c1	none
O=S(=O)(NCCCc1ccccc1)c1ccccc1	none (no result: CaV13 FRET inh)
O=S(=O)(NC1CCCCCC1)c1cccc2cccnc12	LANA-H2B inh 182
CCCCn1c(NC(=O)CC)c(C#N)c2nc3ccccc3nc21	none
CCOC(=O)CNc1c(-c2ccc(F)cc2)nc2cnccn12	none
NS(=O)(=O)c1ccc(N2C(=O)C(=O)/C(=C(/O)c3ccccc3)C2c2ccc(Cl)cc2)cc1 (stereo not given)	none (no result: HDAC3 inh)
COc1ccc(/C=N\NC(=O)c2cc3c(ccc4ccccc43)o2)cc1O	none (no result: Runt-SMMHC FRET, CaV13 FRET inh, Runt-CBFb FRET, RanGTP-Impb inh)
Clc1cccc(Cl)c1/C=C/c1nc2ccccc2[nH]1	LANA-H2B inh 11 (no result: CaV13 FRET inh)
Cc1occc1C(=O)N(Cc1nc(-c2ccccc2)no1)C(C)C	LANA-H2B inh 16 (no result: Runt-SMMHC FRET, Runt-CBFb FRET)
Cc1cc(NC(=O)CSc2nnc(-c3ccc(Br)o3)n2Cc2ccccc2)no1	LANA-H2B inh 12.5 (no result: CaV13 FRET inh)
N#Cc1c2ccc(OCC(N)=O)cc2n2ccccc12	Runt-SMMHC FRET 86, CaV13 FRET inh 77, RanGTP-Impb inh 55
COc1ccc(CNC2CCCc3ccccc32)cc1OC (stereo not given)	LANA-H2B inh 30.5
O=C(CSc1n[nH]c(-c2ccccc2)n1)NC(=O)NCc1ccco1	none
Oc1c(Cl)cc(Cl)cc1/C=N/Nc1ncc(Br)cn1	none
CC1CCCCN1CCNC(=O)c1ccc2c(c1)N(Cc1cccc(Cl)c1)C(=O)c1ccccc1S2=O (stereo not given)	LANA-H2B inh 18 (no result: Runt-SMMHC FRET, Runt-CBFb FRET)
Cc1cc(C)c2cc(C#N)c(N3CCCN(C(=S)NCCCN(C)C)CC3)nc2c1	RanGTP-Impb inh 35 (no result: HDAC3 inh, Runt-SMMHC FRET, Runt-CBFb FRET)
Cc1ccc2c(c1)C(=O)N1[C@H]3c4cc(Cl)ccc4OC[C@@H]3[C@H](c3ccccc3)[C@]1(C)C(=O)N2	none (no result: Runt-SMMHC FRET, Runt-CBFb FRET, RanGTP-Impb inh)
Cc1ccc2nc(N3CCN(Cc4nnnn4C4CCCC4)CC3)c(C#N)cc2c1	none
O=C(NCc1ccc(Cl)cc1)C(=O)c1cn(CC(=O)N2CCOCC2)c2ccccc12	none (no result: Runt-SMMHC FRET, Runt-CBFb FRET)
COc1ccc(OCCN2CCN(C(=O)c3ccc(OC(F)F)c(OC)c3)CC2)cc1	none (no result: Runt-SMMHC FRET, Runt-CBFb FRET)
Cc1c(C(=O)NC2=NCCS2)oc2ccccc12	none
N#C/C(=C\c1c(N2CCCCC2)nc2ccccn2c1=O)C(=O)NC1CCS(=O)(=O)C1 (stereo not given)	Runt-SMMHC FRET 81, RanGTP-Impb inh 80
CCN(CC)c1ccc(S(=O)(=O)N2CCCCC2)cc1NC(=O)C1CCC1	LANA-H2B inh 71 (no result: Runt-SMMHC FRET, Runt-CBFb FRET, RanGTP-Impb inh)
Cc1ccc(Cc2c(C)nc3nc(SCC(=O)NCCCN4CCCCCC4)nn3c2C)cc1	HDAC3 inh 33 (no result: Runt-SMMHC FRET, Runt-CBFb FRET)
O=c1c2ccccc2oc2cc(NCCCN3CCOCC3)ccc12	RanGTP-Impb inh 45.6 (no result: Runt-SMMHC FRET, Runt-CBFb FRET)
Cc1cc(CNC(=O)c2ccc3c(c2)OCO3)c2ccccc2n1	CaV13 FRET inh 152, RanGTP-Impb inh inconclusive
CC(C)COC(=O)/C(C#N)=C/c1c[nH]c2ccccc12	Runt-SMMHC FRET 51
CC1(C)CC(=O)C(C(C#Cc2ccccc2)C2=C(O)CC(C)(C)CC2=O)=C(O)C1	LANA-H2B inh 17
CCCn1nc(NC(=O)C2CCCO2)c2cc3cc(C)ccc3nc21 (stereo not given)	Runt-SMMHC FRET 59, RanGTP-Impb inh 56
COc1cccc(C(=O)COC(=O)COc2c(C)cc(C)cc2C)c1	none (no result: Runt-SMMHC FRET, Runt-CBFb FRET, RanGTP-Impb inh)
Cc1cccc(NC(=O)C2CCN(C(=O)c3ccco3)CC2)c1C	none (no result: Runt-SMMHC FRET, Runt-CBFb FRET)
Cc1ccc2nc(N3CCN(C=O)CC3)nc(-c3ccccc3)c2c1	Runt-SMMHC FRET 88, RanGTP-Impb inh 54
Cc1ccc(S(=O)(=O)NC(C(=O)Oc2ccc3c(C(F)(F)F)cc(=O)oc3c2)c2ccccc2)cc1 (stereo not given)	Runt-SMMHC FRET 59, RanGTP-Impb inh 36
CCCCc1cc(=O)oc2cc(OCC(=O)NCCN3CCOCC3)ccc12	LANA-H2B inh 15.3 (no result: Runt-SMMHC FRET, Runt-CBFb FRET)
CCN1CCN(c2nc3ccccc3nc2C(C#N)C(=O)OCc2ccccc2)CC1 (stereo not given)	RanGTP-Impb inh 20.2
CCOc1ccc(OCCCC(=O)N(CC)CC(=O)Nc2c(F)cccc2F)cc1	LANA-H2B inh 36 (no result: Runt-SMMHC FRET, Runt-CBFb FRET, RanGTP-Impb inh)
Cc1cc(C)cc(-n2c3nc4ccccc4nc3c3c(=O)n(Cc4ccco4)cnc32)c1	RanGTP-Impb inh 18.8 (no result: Runt-SMMHC FRET, CaV13 FRET inh)
COc1cccc(C(=O)N2CCN(c3nc4cc(C)cc(C)c4cc3C#N)CC2)c1	none (no result: HDAC3 inh, Runt-SMMHC FRET, LANA-H2B inh, Runt-CBFb FRET, RanGTP-Impb inh)
C/C=C(\C)C(=O)N1CCC(C(=O)c2ccccc2)CC1	none (no result: Runt-SMMHC FRET, Runt-CBFb FRET)
Cn1nc(-c2ccc(Cl)cc2)c2cc(C(=O)N3CCN(c4ccccc4)CC3)sc21	CaV13 FRET inh 47.9
COc1cccc(NS(=O)(=O)c2c(C)cc(C)cc2C)c1	LANA-H2B inh 18.7
O=S1(=O)CCN(C(CCO)c2cccc(C(F)(F)F)c2)CC1 (stereo not given)	LANA-H2B inh active
